Compound activity from PubChem BioAssay.
This is a sample that favours compounds with a hit; in the whole collection about 4.1% have one here.
KCNK3 block: human KCNK3 channel inhibitors, primary screen, CHO cells, FluxOR thallium flux, B-score | actives 0.84% (n = 340,000) | AID 602410, 2012 | Potassium channel subfamily K member 3 (Homo sapiens), O14649 | B-score at 10 µM | FluxOR fluorescence; hits give low values;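 active = B-score under library mean minus 4 SD, starting fluorescence ratio at most library mean plus 5 SD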;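 note: more negative B-score means stronger inhibition of thallium flux through KCNK3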
KCNK9 block: KCNK9 potassium channel inhibitors, primary screen, HEK293 cells, thallium flux. Potassium channel subfamily K member 9 (Homo sapiens), Q9NPC2. actives 1.2% (n = 310,000). B-score at 10 µM. FluxOR thallium flux fluorescence; hits give low values;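 active = ratio B-score over 3 SD below the library mean, with starting fluorescence within 5 SD of its mean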;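 note: negative B-score means less thallium flux so channel inhibition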
KCNQ1 inh: inhibitors of human KCNQ1 channel, primary screen, cell-based, thallium flux, high-throughput. CHO-K1 KCNQ1, FluxOR thallium flux fluorescence; hits give high values. actives 1.3% (n = 310,000). B-score at 10 µM. AID 2642, 2010. Potassium voltage-gated channel subfamily KQT member 1 (Homo sapiens), P51787;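 active = compounds whose thallium flux B-score, printed positive for inhibition, exceeds three library SD while starting fluorescence stays within three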;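 note: channel opened by potassium depolarization with thallium stimulus after 20 min compound exposure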
KCNQ1 act: potentiators or activators of KCNQ1 channel, primary screen, cell-based, thallium flux, high-throughput; B-score at 10 µM; actives 0.35% (n = 310,000); CHO-K1 KCNQ1, thallium flux FluxOR fluorescence; hits give high values;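 active = fluorescence ratio B-score, a plate-corrected score, at least three library SD, with initial intensity B-score within 5 SD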
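Medium – assay buffer, equal DMSO in all wells · Material – CHO-K1 cell line with stable KCNQ1 potassium channel expression · Signal – kinetic FluxOR thallium fluorescence, 10-s 1-Hz baseline, 110-s post-stimulus read · Compound – single concentration per compound, DMSO matched to controls · Schedule – 37 °C overnight plating, 90-min dark dye load, 20-min compound pretreatment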
Cl transport mod: KCC2 cotransporter modulators, thallium flux, primary screen, cell-based, HEK293 KCC2, FluoZin-2 fluorescence, MLSMR; KCC2 cells, thallium flux FluoZin-2 fluorescence; B-score of Tl+ flux slope (higher = more flux/activation; lower = inhibition) at 10 µM; actives 2.2% (n = 190,000);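 active = thallium flux slope and its plate-corrected score both differing from the plate sample mean at a set confidence after two filtering rounds, in either direction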;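 note: slope of fluorescence scaled to starting intensity during 10 to 20 s after thallium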
hERG rescue: hERG rescue from dofetilide block, primary screen, cell-based, CHO-hERG, FluxOR thallium flux, dofetilide IC70 | AID 1511, 2009 | actives 0.51% (n = 310,000) | Voltage-gated inwardly rectifying potassium channel KCNH2 (Homo sapiens), Q12809 | dofetilide IC70 present | activation (rescue from dofetilide block), less the hit threshold, % at 10 µM;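 active = activation above the mean of controls blocked by dofetilide plus 5 SD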;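 note: thallium influx through hERG after potassium depolarization seen as dye fluorescence rise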
Target sequence (Q12809 whole entry, looked up): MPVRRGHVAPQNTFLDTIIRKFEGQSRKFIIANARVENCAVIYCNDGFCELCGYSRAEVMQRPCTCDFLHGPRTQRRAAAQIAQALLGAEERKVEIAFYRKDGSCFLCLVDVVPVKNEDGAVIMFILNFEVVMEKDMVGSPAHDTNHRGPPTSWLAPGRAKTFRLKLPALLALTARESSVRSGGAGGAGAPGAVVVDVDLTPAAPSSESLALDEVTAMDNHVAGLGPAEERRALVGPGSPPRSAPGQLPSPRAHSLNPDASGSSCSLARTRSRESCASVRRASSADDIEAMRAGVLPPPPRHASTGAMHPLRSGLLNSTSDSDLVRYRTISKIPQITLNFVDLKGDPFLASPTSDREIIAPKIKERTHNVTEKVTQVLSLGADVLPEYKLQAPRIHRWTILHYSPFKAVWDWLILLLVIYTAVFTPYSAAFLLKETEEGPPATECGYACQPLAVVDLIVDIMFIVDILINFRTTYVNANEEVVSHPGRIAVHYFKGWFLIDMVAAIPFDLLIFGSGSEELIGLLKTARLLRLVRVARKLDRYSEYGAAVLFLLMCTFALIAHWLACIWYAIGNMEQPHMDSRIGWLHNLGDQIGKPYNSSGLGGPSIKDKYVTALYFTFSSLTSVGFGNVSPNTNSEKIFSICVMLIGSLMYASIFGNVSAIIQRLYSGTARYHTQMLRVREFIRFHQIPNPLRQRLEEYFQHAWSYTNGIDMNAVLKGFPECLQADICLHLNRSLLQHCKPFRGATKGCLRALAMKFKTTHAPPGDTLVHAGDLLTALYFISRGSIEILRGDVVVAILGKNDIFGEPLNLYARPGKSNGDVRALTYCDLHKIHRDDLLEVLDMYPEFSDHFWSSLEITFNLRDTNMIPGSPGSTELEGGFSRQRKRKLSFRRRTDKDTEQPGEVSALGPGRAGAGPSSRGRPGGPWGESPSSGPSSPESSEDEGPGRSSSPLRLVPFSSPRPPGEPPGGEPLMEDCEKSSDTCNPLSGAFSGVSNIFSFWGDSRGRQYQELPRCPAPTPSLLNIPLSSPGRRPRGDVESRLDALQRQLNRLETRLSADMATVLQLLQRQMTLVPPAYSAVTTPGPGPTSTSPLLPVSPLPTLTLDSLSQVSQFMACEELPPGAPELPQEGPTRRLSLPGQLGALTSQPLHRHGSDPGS
* hit, by the source's call; i = inactive; / = no result shown; ! = not active in a repeat.

SMILES	KCNK3 block	KCNK9 block	KCNQ1 inh	KCNQ1 act	Cl transport mod	hERG rescue
COc1ccc2c(c1)/C(=C/c1cnc[nH]1)C(=O)N2	i	i	i	8*	/	1
CC1=NNC(=O)C1Br (centres undefined)	i	/	/	/	/	/
CCC1(CC)C(=O)NC(=O)N(CCc2ccccn2)C1=O	i	/	/	/	/	/
O=C1NC(=O)N(c2ccc3c(c2)OCO3)C(=O)/C1=C\c1ccc(N2CCCCC2)o1	i	i	9*	i	-1.8	-14
CN1C(=O)/C(=C\c2ccc(Br)s2)C(=O)NC1=S	i	i	i	i	/	15*
O=C1NC(=O)C(Cc2ccccc2)(Cc2ccccc2)C(=O)N1	i	/	/	/	/	/
CC/C(=N\NC(=O)c1ccccc1)c1c(O)n(C2CCCCC2)c(=O)[nH]c1=O	i	i	7*	i	/	-14
CCN(CC)c1ccc(N=Cc2c(O)n(Cc3ccccc3)c(=O)[nH]c2=O)cc1	i	-7.3*!	7*!	i	-1.6	-12
Cc1c(NS(=O)(=O)c2ccccc2)ccc([N+](=O)[O-])c1Cl	i	/	/	/	/	/
CN(C(=O)Oc1cccc2ccccc12)C1C=CCC1 (centres undefined)	i	/	/	/	/	/
CCCn1c(C)c(C(=O)c2cccc3ccccc23)c2ccccc21	-11*	/	/	/	/	/
CCc1c(C)nc(N)nc1N1N=C1SCCOc1ccccc1	i	i	i	i	-0.52	8.2*
CC[n+]1c(/C=C/C=C/c2ccc(N(C)C)cc2)sc2ccccc21	-11*	-6.6*	i	i	-0.27	-29
CCCCn1c(=O)c(C(=O)Nc2ccc(C)cn2)c(O)c2ccccc21	i	-7.7*	i	i	/	-6
O=C([O-])c1ccc(-[n+]2c(-c3ccccc3)cc(-c3ccccc3)cc2-c2ccccc2)cc1	i	i	i	i	/	-14
O=c1[nH]c(Cl)ccc1CN1CCOCC1	i	i	i	i	/	-5
Cc1cccc(NP(=O)(Oc2ccccc2F)Oc2ccccc2F)c1	i	-7.2*	i	i	0.022	-27
CCC(C)c1ccc(N2C(=O)NC(=O)/C(=C/c3cccn3CCOc3ccc(C)cc3)C2=O)cc1 (centres undefined)	i	i	7*	i	-0.84	-11
CN(C)c1ccc(/C=C/C=C/c2sc3ccccc3[n+]2C)cc1	i	i	i	i	0.099	-18
CC(C)C(=O)c1cn(Cc2ccc(C#N)cc2)c2ccccc12	i	-6.9*	i	i	1.2	-6
CN1CCN(Cc2ccc3ccccc3c2)CC1	i	i	i	i	/	-4
O=[N+]([O-])c1cc(F)c(N2CCCC2)cc1Br	i	i	6*	i	0.98	-8
COc1ccc2nc3c(C)n(C)ccc-3c2c1	i	/	/	/	/	/
O=[N+]([O-])c1ccc(C(c2ccc([N+](=O)[O-])cc2)c2ccc([N+](=O)[O-])cc2)cc1	i	/	/	/	/	/
O=C(CNC(=O)c1ccccc1Cl)Nc1ccc(Br)cc1C(=O)c1ccccc1	i	i	i	i	-0.96	-5
SMILES	KCNK3 block	KCNK9 block	KCNQ1 inh	KCNQ1 act	Cl transport mod	hERG rescue
Cc1ccc(N=C(/N=C(\N)N[N+](=O)[O-])Nc2ccc(C)cc2)cc1	i	i	i	i	/	-12
CC(C)[C@@]1(NC(=O)[C@@H]2C=C3c4cccc5[nH]cc(c45)C[C@H]3N(C)C2)O[C@@]2(O)[C@@H]3CCCN3C(=O)[C@H](Cc3ccccc3)N2C1=O	/	/	/	/	-0.029	/
COC(=O)C1=C(C(=O)OC)C2OC1c1cc3ccccc3cc12	i	/	/	/	/	/
CC(=O)OC(C)(C)/C=C/C(=O)C(C)(O)C1[C@H](O)C[C@@]2(C)C3CC=C4C(CC[C@@H](O)C4(C)C)[C@]3(CO)C(=O)C[C@]12C (some centres undefined)	i	i	i	13*	/	3
CCOP(=S)(OCC)c1ccc(N(C)C)cc1	i	i	i	9*	0.79	1
COc1ccc2c(c1)C(c1ccc(N(CCCl)CCCl)cc1)=NCC2	-8.7*	/	/	/	/	/
O=P(Nc1cccc(Cl)c1)(Oc1ccccc1)Oc1ccccc1	i	-7.6*	6*	i	-0.19	-49
CCOC(=O)C1(c2ccccc2)CCN(CC(=O)c2ccc(NC(C)=O)cc2)CC1	i	/	/	/	/	/
CNCCCc1ccccc1	i	i	i	i	0.3	6.5*
S=C1CN=C(c2ccccc2Cl)c2cc(Cl)ccc2N1	i	i	i	i	5.8*	0
Cc1ccc(NP(=O)(Oc2ccccc2)Oc2ccccc2)cc1	i	/	/	/	/	/
O=c1c(C=NCCN2CCNCC2)c(O)n(C2CCCCC2)c(=O)n1C1CCCCC1	i	i	i	11*	0.54	-10
COc1cccc(CC(=O)N2CCN(Cc3cccc(Cl)c3)CC2)c1	i	i	i	8*	/	-5
CC/C(=C\C=C\[C@@H]1C=C[C@@H]2CCC[C@H]2[C@@H]1C(=O)c1ccc[nH]1)[C@@H]1O[C@@H]([C@@H](C)C(=O)O)CC[C@@H]1C	/	i	i	38*	3.4*	74*
CC(=O)OC1C(=O)OCC23CCC4(C)OC4C2OC2CC(OC(=O)C=CC=CC(=O)OCCC1C)C3(C)C21CO1 (centres undefined)	i	/	/	/	/	/
